Reference: ChEMBL document CHEMBL3632461 (J Med Chem, 2015)

Tests used:
[1] = Lipophilicity, log D of the compound at pH 7.4 by shake-flask method; assay type: physicochemical; details: buffer
[2] = Apparent permeability across RRCK cells; assay type: ADME, cell-based, Canis lupus familiaris, MDCKII-LE; details: dog, MDCK
Summary of the method: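 Passive permeability measured in Ralph−Russ canine kidney (RRCK) cells, a low-transporter line isolated from Madin−Darby canine kidney cells; reported as P_app (10⁻⁶ cm/s).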

[3] = Plasma clearance in Wistar rat at 1 mg/kg, iv and 3 or 5 mg/kg, po; assay type: ADME, organism-based
Summary of the method: (§1)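 Male CD-1 mice (25−35 g), cannulated Wistar-Han rats (250 g), beagle dogs (12 kg) and cynomolgus monkeys (7 kg), fasted overnight and fed 1.0 or 2.0 h after dosing. iv 1 mg/kg in saline or 12% sulfobutyl ether β-cyclodextrin; po 3 or 5 mg/kg in 0.5% methylcellulose. Parameters calculated from plasma concentration−time data; mean ± SD for n = 3, individual values for n = 2.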

[4] = Plasma clearance in CD-1 mouse at 1 mg/kg, iv and 3 or 5 mg/kg, po; assay type: ADME, organism-based; summary of the method: as §1
[5] = Tmax in Beagle dog at 3 or 5 mg/kg, po; assay type: ADME, organism-based, Canis lupus familiaris; details: in vivo
Summary of the method: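 Male animals (CD-1 mice 25−35 g, cannulated Wistar-Han rats 250 g, beagle dogs 12 kg, cynomolgus monkeys 7 kg), fasted overnight and fed 1.0 or 2.0 h after dosing, water ad libitum. Oral dose 3 or 5 mg/kg in 0.5% methylcellulose. Parameters calculated from plasma concentration−time data; mean ± SD for n = 3, individual values for n = 2.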

[6] = target: T1, Thyroid peroxidase (Homo sapiens) (UniProt P07202); assay: Inhibition of TPO (unknown origin) using Amplex Red as substrate assessed as formation of resorufin by measuring ratio of Kinact to Ki measured every 20 secs by spectrophotometric analysis
T1 sequence (whole entry): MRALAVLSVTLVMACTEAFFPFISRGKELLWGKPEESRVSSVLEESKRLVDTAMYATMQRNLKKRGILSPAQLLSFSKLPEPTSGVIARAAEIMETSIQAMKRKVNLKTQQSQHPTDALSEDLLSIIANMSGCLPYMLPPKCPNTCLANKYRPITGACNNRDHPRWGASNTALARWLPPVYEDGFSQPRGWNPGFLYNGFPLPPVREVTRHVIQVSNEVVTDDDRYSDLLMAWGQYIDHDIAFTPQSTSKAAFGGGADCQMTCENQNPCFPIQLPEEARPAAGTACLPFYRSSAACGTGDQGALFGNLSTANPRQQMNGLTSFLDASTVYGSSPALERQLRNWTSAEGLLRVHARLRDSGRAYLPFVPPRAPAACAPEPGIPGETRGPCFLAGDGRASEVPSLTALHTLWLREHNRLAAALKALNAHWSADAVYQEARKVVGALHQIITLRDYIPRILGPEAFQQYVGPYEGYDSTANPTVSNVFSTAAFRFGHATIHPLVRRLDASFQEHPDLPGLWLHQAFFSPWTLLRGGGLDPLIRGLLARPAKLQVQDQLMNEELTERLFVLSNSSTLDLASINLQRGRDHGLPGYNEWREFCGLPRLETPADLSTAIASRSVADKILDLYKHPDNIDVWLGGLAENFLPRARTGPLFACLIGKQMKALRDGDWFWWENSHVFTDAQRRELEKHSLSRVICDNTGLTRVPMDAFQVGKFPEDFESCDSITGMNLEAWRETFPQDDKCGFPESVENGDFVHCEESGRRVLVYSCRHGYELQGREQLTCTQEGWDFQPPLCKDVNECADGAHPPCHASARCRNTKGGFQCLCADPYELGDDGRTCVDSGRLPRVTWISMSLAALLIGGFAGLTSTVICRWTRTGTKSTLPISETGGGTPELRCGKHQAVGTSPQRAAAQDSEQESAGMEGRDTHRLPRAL
Summary of the method: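 Amplex Red oxidation to resorufin in 50 mM sodium phosphate pH 7.4, 150 mM NaCl, 1 mM DTPA, 2 μM H2O2, 30 μM Amplex Red, 2% DMSO. Reaction started by adding TPO. Background rate measured with bovine catalase added and subtracted. Fluorescence (ex 530/em 580) read every 20 s at room temperature. kinact/KI taken from initial rates over the first 300 s. Geometric mean of at least two experiments.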

[7] = target: T2, Myeloperoxidase (Homo sapiens) (UniProt P05164); assay: Inhibition of peroxidase activity of MPO isolated from human polynuclear leukocytes using Amplex Red as substrate assessed as formation of resorufin by measuring ratio of Kinact to Ki measured every 20 secs by spectrophotometric analysis
T2 sequence (whole entry): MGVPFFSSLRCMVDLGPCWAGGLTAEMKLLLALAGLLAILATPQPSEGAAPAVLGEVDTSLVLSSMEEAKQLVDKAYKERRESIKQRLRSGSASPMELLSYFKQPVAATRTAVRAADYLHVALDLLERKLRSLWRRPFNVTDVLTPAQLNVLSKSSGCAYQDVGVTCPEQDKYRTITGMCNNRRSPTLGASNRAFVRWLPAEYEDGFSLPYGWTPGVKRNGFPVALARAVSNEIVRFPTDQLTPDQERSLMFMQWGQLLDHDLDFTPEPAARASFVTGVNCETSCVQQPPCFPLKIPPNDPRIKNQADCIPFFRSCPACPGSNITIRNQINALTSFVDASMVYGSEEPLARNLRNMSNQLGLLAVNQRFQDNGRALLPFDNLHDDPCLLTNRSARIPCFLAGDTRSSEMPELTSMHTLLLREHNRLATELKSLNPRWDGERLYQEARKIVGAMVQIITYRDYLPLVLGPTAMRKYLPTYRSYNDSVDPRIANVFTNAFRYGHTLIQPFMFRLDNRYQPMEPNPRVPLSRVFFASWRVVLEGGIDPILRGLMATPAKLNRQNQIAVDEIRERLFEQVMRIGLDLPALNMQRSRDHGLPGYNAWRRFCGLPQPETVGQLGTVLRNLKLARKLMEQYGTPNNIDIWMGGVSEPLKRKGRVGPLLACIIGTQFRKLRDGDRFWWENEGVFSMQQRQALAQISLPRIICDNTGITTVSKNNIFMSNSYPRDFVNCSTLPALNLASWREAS
Summary of the method: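 Enzyme purified from human polynuclear leukocytes. Buffer: 50 mM sodium phosphate pH 7.4, 150 mM NaCl, 1 mM DTPA, 2 μM H2O2, 30 μM Amplex Red, inhibitor or DMSO. Resorufin fluorescence (ex 530/em 580) read every 20 s at room temperature. Progress curves fitted for kobs at each concentration. kinact/KI derived from the kobs versus [I] fit or slope. Geometric mean of at least two experiments.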

[8] = target: T3, Myeloperoxidase (Homo sapiens, UniProt P05164); assay: Irreversible inhibition of MPO in LPS-stimulated human whole blood after 4 hrs by Amplex Red/H2O2-based fluorescence plate reader analysis
T3 sequence (P05164 whole entry): T2 sequence (whole entry)
Summary of the method: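 Heparinized whole blood from healthy human volunteers, stimulated with bacterial LPS and incubated with compound for 4 h. MPO captured on anti-MPO antibody plates and washed; residual activity measured with Amplex Red and H₂O₂. IC₅₀ reported as geometric mean [90% CI].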

| Compound | logD [1] | Papp [2] [×10⁻⁶ cm/s] | clearance [3] [mL/min/kg] | clearance [4] [mL/min/kg] | Tmax [5] [h] | log(ratio) [6] | log(ratio) [7] | IC50 [8] [nM] |
| --- | --- | --- | --- | --- | --- | --- | --- | --- |
| COc1ccc(Cl)cc1-c1cc(=O)[nH]c(=S)n1CC(N)=O [PF-06282999] | 0.81 | 1.6 | 41.8 | 10.1 | 0.7 |  |  |  |
| COc1ccc(-c2cc(=O)[nH]c(=S)n2CCO)c(OC)c1 | 1.1 | 13 | 59.3 |  | 1.17 | < 0.5 | 4.47 | 2000 |
| COc1ccc(OC)c(-c2cc(=O)[nH]c(=S)n2CC(N)=O)c1 | 0.34 | 1.1 | 37.6 |  | 0.63 | < 0.5 | 4.09 | 1500 |
| COc1ccc(-c2cc(=O)[nH]c(=S)n2CCN)c(OC)c1 | -0.17 | 3.5 | 70.3 |  | 1.3 | < 0.5 | 4.13 | 500 |
| COc1ccc(-c2cc(=O)[nH]c(=S)n2CC(N)=O)c(OC)c1 | 0.59 | 0.8 | 35.1 |  | 1.5 | < 0.5 | 4.03 | 2600 |
